This is an account of results in ChEMBL document CHEMBL4196121, “Meridianin D Analogues Display Antibiofilm Activity against MRSA and Increase Colistin Efficacy in Gram-Negative Bacteria” (ACS Med Chem Lett, 2018).

The subject of series [1] is Staphylococcus aureus. The series can be described thus: Antibacterial activity against methicillin-resistant Staphylococcus aureus ATCC 43300 after 16 hrs by broth microdilution assay. The note with it: for MIC: ATCC 43300, 16 h. In kind it is functional.
Series [2] has as its system Staphylococcus aureus. The series can be described thus: Inhibition of biofilm formation in methicillin-resistant Staphylococcus aureus ATCC 43300 after 24 hrs by crystal violet staining based method. Format: functional, organism-based. The note with it: ATCC 43300, 24 h. In short, it runs like this:
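Read-out is the IC50, taken as the compound concentration that inhibits 50% of MRSA 43300 biofilm formation.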

The test system of series [3] is Staphylococcus aureus. The experiment in a line: Antibiofilm activity against methicillin-resistant Staphylococcus aureus ATCC 43300 assessed induction of dispersion of preformed biofilm after 24 hrs by crystal violet staining based method. Format: functional, organism-based. The note with it: ATCC 43300, 24 h.
For series [4], the system named is Escherichia coli. The experiment in a line: Antibacterial activity against Escherichia coli ATCC 25922 expressing mcr1 gene after 16 hrs by broth microdilution assay. In kind it is organism-based. The note with it: in vitro.
In series [5] the test system is Escherichia coli. The series can be described thus: Antibacterial activity against Escherichia coli ATCC 25922 after 16 hrs by broth microdilution assay. In kind it is organism-based.
For series [6], the system named is Acinetobacter baumannii. The experiment in a line: Antibacterial activity against Acinetobacter baumannii ATCC 17978 expressing mcr1 gene after 16 hrs by broth microdilution assay. Format: organism-based. The note with it: in vitro.
The subject of series [7] is Acinetobacter baumannii. The experiment in a line: Antibacterial activity against Acinetobacter baumannii ATCC 17978 after 16 hrs by broth microdilution assay. In kind it is organism-based.
In series [8] the test system is Acinetobacter baumannii. The series can be described thus: Antibacterial activity against Acinetobacter baumannii isolate 3941 after 16 hrs by broth microdilution assay. Format: organism-based.
Series [9] concerns Acinetobacter baumannii. The experiment in a line: Antibacterial activity against Acinetobacter baumannii isolate 4106 after 16 hrs by broth microdilution assay. In kind it is organism-based.
Series [10] has as its system Acinetobacter baumannii. The experiment in a line: Antibacterial activity against Acinetobacter baumannii ATCC 19606 after 16 hrs by broth microdilution assay. In kind it is organism-based, ATCC 19606 = CIP 70.34 = JCM 6841. The note with it: for MIC: […].
Series [11] has as its system Acinetobacter baumannii. The experiment in a line: Antibacterial activity against Acinetobacter baumannii isolate 5075 after 16 hrs by broth microdilution assay. In kind it is organism-based.
The subject of series [12] is Klebsiella pneumoniae. The experiment in a line: Antibacterial activity against Klebsiella pneumoniae ATCC 2146 expressing NDM1 gene after 16 hrs by broth microdilution assay. Format: organism-based. The note with it: for MIC: […].
The test system of series [13] is Klebsiella pneumoniae. The series can be described thus: Antibacterial activity against Klebsiella pneumoniae isolate C3 after 16 hrs by broth microdilution assay. The note with it: for MIC: […].
The subject of series [14] is Klebsiella pneumoniae. The series can be described thus: Antibacterial activity against Klebsiella pneumoniae isolate B9 after 16 hrs by broth microdilution assay. The note with it: in vivo.
Series [15] has as its system Staphylococcus aureus. The series can be described thus: Antibiofilm activity against methicillin-resistant Staphylococcus aureus ATCC 43300 assessed as dispersion of preformed biofilm after 24 hrs by crystal violet staining based method.
Series [16] deals with Acinetobacter baumannii. The experiment in a line: Potentiation of colistin-induced antimicrobial activity against Acinetobacter baumannii isolate 4106 after 16 hrs in presence of 0.01% triton X-100 by broth microdilution assay. Format: functional, organism-based.
The test system of series [17] is Klebsiella pneumoniae. The experiment in a line: Potentiation of colistin-induced antimicrobial activity against Klebsiella pneumoniae isolate B9 after 16 hrs in presence of 0.01% triton X-100 by broth microdilution assay. In kind it is functional, organism-based.
Series [18] relates to Staphylococcus aureus. The series can be described thus: Potentiation of vancomycin-induced antibacterial activity against methicillin-resistant Staphylococcus aureus ATCC 43300 assessed as dispersion of preformed biofilm after 24 hrs by crystal violet staining based method. The note with it: ATCC 43300, 24 h. In kind it is functional, organism-based.
Series [19] has as its system Klebsiella pneumoniae. The series can be described thus: Potentiation of colistin-induced antimicrobial activity against Klebsiella pneumoniae isolate C3 assessed as fold reduction in colistin MIC after 16 hrs by broth microdilution assay. In kind it is functional. An outline of the steps: (§1)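 Analogue at a fixed 60 μM unless otherwise noted, combined with colistin against the Gram-negative strain. Potentiation is read as the fold reduction in colistin MIC relative to colistin alone. A. baumannii 3941/4106 and K. pneumoniae C3/B9 are primary clinical isolates with genomically encoded colistin resistance.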

The subject of series [20] is Klebsiella pneumoniae. The series can be described thus: Potentiation of colistin-induced antimicrobial activity against Klebsiella pneumoniae isolate B9 after 16 hrs by broth microdilution assay. Format: functional, organism-based. An outline of the steps: as §1
Series [21] has as its system Acinetobacter baumannii. The experiment in a line: Potentiation of colistin-induced antimicrobial activity against Acinetobacter baumannii ATCC 19606 assessed as fold reduction in colistin MIC after 16 hrs by broth microdilution assay. In kind it is functional, ATCC 19606 = CIP 70.34 = JCM 6841. In short, it runs like this: as §1
Series [22] deals with Escherichia coli. The series can be described thus: Potentiation of colistin-induced antimicrobial activity against Escherichia coli ATCC 25922 expressing mcr1 gene assessed as fold reduction in colistin MIC after 16 hrs by broth microdilution assay. Format: functional. An outline of the steps:
as §1

In series [23] the test system is Escherichia coli. The experiment in a line: Potentiation of colistin-induced antimicrobial activity against Escherichia coli ATCC 25922 assessed as fold reduction in colistin MIC after 16 hrs by broth microdilution assay. In kind it is functional. In short, it runs like this: as §1
Series [24] has as its system Acinetobacter baumannii. The experiment in a line: Potentiation of colistin-induced antimicrobial activity against Acinetobacter baumannii ATCC 17978 expressing mcr1 gene assessed as fold reduction in colistin MIC after 16 hrs by broth microdilution assay. In kind it is functional. In short, it runs like this: as §1
In series [25] the test system is Acinetobacter baumannii. The series can be described thus: Potentiation of colistin-induced antimicrobial activity against Acinetobacter baumannii ATCC 17978 assessed as fold reduction in colistin MIC after 16 hrs by broth microdilution assay. In kind it is functional. In short, it runs like this: as §1
Series [26] relates to Acinetobacter baumannii. The experiment in a line: Potentiation of colistin-induced antimicrobial activity against Acinetobacter baumannii isolate 4106 assessed as fold reduction in colistin MIC after 16 hrs by broth microdilution assay. In kind it is functional. An outline of the steps: as §1
The subject of series [27] is Klebsiella pneumoniae. The experiment in a line: Potentiation of colistin-induced antimicrobial activity against Klebsiella pneumoniae isolate B9 assessed as fold reduction in colistin MIC after 16 hrs by broth microdilution assay. In kind it is functional. An outline of the steps:
as §1

Series [28] relates to Acinetobacter baumannii. The series can be described thus: Potentiation of colistin-induced antimicrobial activity against Acinetobacter baumannii isolate 5075 assessed as fold reduction in colistin MIC after 16 hrs by broth microdilution assay. In kind it is functional. In short, it runs like this: as §1
For series [29], the system named is Klebsiella pneumoniae. The experiment in a line: Potentiation of colistin-induced antimicrobial activity against Klebsiella pneumoniae ATCC 2146 expressing NDM1 gene assessed as fold reduction in colistin MIC after 16 hrs by broth microdilution assay. In kind it is functional. An outline of the steps:
as §1

pEC50, pIC50: −log10 of the molar value. In brackets after ≈: the same amount, converted by molar mass. Activity calls are given as the source filed them. The calls are words filed in the database; no cut-off is given here.

In the case of `CN(C)c1nccc(-c2c[nH]c3ccc(Br)cc23)n1.Cl`, the MIC in [1] is 100 µM; in series [4], more than 200 µM; in series [5], more than 200 µM; in series [6], more than 200 µM; in series [7], more than 200 µM; in series [8] it was more than 200 µM. Besides, the MIC in series [9], in [10], in series [11], in series [12], in series [13] and in [14] was more than 200 µM throughout. Also, the pIC50 in series [2] was 4.63. The compound also gave a pEC50 in [3] of less than 3.80. Besides, in [15], the EC50 entry was “Not Active”.

With `Nc1nccc(-c2c[nH]c3ccccc23)n1`, the outcome in series [1], in series [16] and in series [17] was inactive. In addition, in series [2], the pIC50 is less than 4.00.

With `CNc1nccc(-c2c[nH]c3ccc(Br)cc23)n1.Cl`, the MIC in series [1] is 100 µM; in series [4], more than 200 µM; in [5], more than 200 µM; in [6] it was more than 200 µM; in [7], more than 200 µM; in [8] it was more than 200 µM. The MIC in series [9], in series [10], in series [11], in series [12], in series [13] and in [14] was more than 200 µM in each case. Also, the pIC50 in series [2] was 4.54. The pEC50 is 4.14 in series [3] and 4.15 in [18]. The results for the “fold change (FC)” value in [19] and in series [21] were 512 and 16, respectively. In addition, the outcome in series [20] was Active.

Consider `Cc1ccc2[nH]cc(-c3ccnc(N)n3)c2c1.Cl`, for which the result in [1], in [16] and in [17] was inactive. The pIC50 in series [2] was less than 4.00. Besides, the MIC in [4], in series [5], in series [6], in series [7], in series [8] and in series [9] was more than 200 µM throughout. Besides, the MIC in [10], in series [11], in [12], in series [13] and in series [14] was more than 200 µM each time.

Consider `Cl.Nc1nccc(-c2c[nH]c3cc(Br)ccc23)n1`, for which the MIC in series [1] was more than 200 µM. In addition, the pIC50 in [2] was 4.06. Besides, the “fold change (FC)” value in [22] came to 2; in series [23], 0; in series [24], 32; in [25] it was 2; in series [26], 64; in [27], 64. In addition, the “fold change (FC)” value in [28] was 4; in [29], 2.

For the compound `CCCCn1cc(-c2ccnc(N)n2)c2cc(Br)ccc21.Cl`, the MIC in [1] was 50 µM; in series [4], more than 200 µM; in [5] it was more than 200 µM; in series [6] it was more than 200 µM; in series [7], more than 200 µM; in [8], more than 200 µM. For the same compound, the MIC in series [9], in series [10], in series [11], in series [12], in [13] and in series [14] was more than 200 µM throughout. Further, the pIC50 in [2] is 4.42. For the same compound, the pEC50 in series [3] was less than 3.80. Moreover, the “fold change (FC)” value in series [23], in series [25] and in series [21] was 16 each time. In addition, in series [15], the EC50 result is on record as “Not Active”.

In [1], `CCCn1cc(-c2ccnc(N)n2)c2ccc(Br)cc21.Cl` displayed an MIC of 200 µM. Further, the pIC50 in series [2] is 4.46. Further, the pEC50 in series [3] was less than 3.80. Besides, the Activity entry in series [7], in [8], in series [9], in series [10], in series [11] and in [12] (in vitro) was “Toxic” each time. Further, the Activity entry in series [13] and in series [14] was “Toxic” each time. In series [21], the “fold change (FC)” value is listed as 16. The EC50 entry in [15] was “Not Active”.

Consider `CCCn1cc(-c2ccnc(N)n2)c2cc(Br)ccc21.Cl`, for which the MIC in series [1] was 100 µM; in series [4] it was more than 200 µM; in [5], more than 200 µM; in series [6] it was more than 200 µM; in [7], more than 200 µM; in series [8], more than 200 µM. For the same compound, the MIC in series [9], in series [10], in series [11], in [12], in series [13] and in [14] was more than 200 µM in each case. In [2], this compound showed a pIC50 of 4.16. Further, the “fold change (FC)” value stood at 4 in series [22]; 16 in series [23]; 4 in series [24]; 16 in series [25]; 64 in series [26]; 512 in series [27]. The “fold change (FC)” value in [28] turned out to be 128; in series [29], 16. For the same compound, the outcome in series [20] was Active.

Consider `Nc1nccc(-c2c[nH]c3ccc(Br)cc23)n1`, for which the MIC in series [1] came out at 200 µM (≈ 57.8 µg/mL). In [2], this compound gave a pIC50 of 4.75. Also, the pEC50 in [3] is 3.86; in series [18], 4.04.

In [2], `CC(C)Cn1cc(-c2ccnc(N)n2)c2cc(Br)ccc21.Cl` had a pIC50 of less than 4.00. For the same compound, the “fold change (FC)” value in series [23], in series [25] and in series [21] was 16 in each case. Further, the MIC in series [4], in series [5], in [6], in series [7], in series [8] and in series [9] was more than 200 µM each time. Besides, the MIC in series [10], in [11], in series [12], in series [13] and in series [14] was more than 200 µM throughout.
